Source: PubChem BioAssay
In the library only some 1.8% were active in any assay of this set; here they are far more common.
NPY2 pot ag = human NPY-Y2 potentiation or agonism, primary screen. cells expressing NPY-Y2, potentiator/agonist read-out. activation, % at 3.6 µM. 220,000 compounds, 0.45% hits. AID 1359; in the data active means activation above about 27%;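 further: cells stimulated with NPY near EC25 plus isoproterenol at EC100; 0% = vehicle plus submaximal agonist and 100% = vehicle plus saturating agonist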
Target sequence (P49146 whole entry, looked up): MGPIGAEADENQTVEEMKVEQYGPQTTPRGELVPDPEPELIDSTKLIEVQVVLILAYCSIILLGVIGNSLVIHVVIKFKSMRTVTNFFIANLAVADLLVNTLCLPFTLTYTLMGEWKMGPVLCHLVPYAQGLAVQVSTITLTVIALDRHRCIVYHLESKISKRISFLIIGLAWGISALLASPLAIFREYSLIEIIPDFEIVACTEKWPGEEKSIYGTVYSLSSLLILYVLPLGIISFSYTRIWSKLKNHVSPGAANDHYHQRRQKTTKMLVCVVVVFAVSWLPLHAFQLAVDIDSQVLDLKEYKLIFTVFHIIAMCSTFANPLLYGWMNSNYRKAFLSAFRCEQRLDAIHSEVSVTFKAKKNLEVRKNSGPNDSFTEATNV
NPY1 pot ag = potentiates or activates human NPY-Y1 receptor; P25929; NPY-Y1 expressing cells, potentiator/agonist activation; activation, % at 3.6 µM; 220,000 compounds, 0.37% hits; in the data active means activation above about 33%, passing the limit was not always enough;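 further: cells stimulated with NPY at EC10 then isoproterenol at EC100; 0% = low agonist plus stimulus and 100% = saturating agonist plus stimulus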
NPY-Y2 antag = blocks the human neuropeptide Y Y2 receptor; AID 793; P49146; NPY-Y2 expressing cells, antagonist mode; 140,000 compounds, 0.99% hits; inhibition, % at 2.7 µM; in the data active means inhibition above about 17%;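 further: 0% = vehicle with agonist challenge and 100% = reference antagonist with challenge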
NPY Y1 blocker = NPY-Y1 (human) receptor antagonism; P25929; HEK293-CNG Y1 cells, membrane potential fluorescence; NPY at EC95, then isoproterenol; inhibition, % at 3.6 µM; 200,000 compounds, 1% hits; AID 1040;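 active means inhibition above the campaign mean inhibition of all tested compounds plus 3 SD, cut at about 20% in these data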;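 further: 0% = DMSO wells given NPY plus isoproterenol and 100% = isoproterenol alone without NPY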
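Benchmarks – high control isoproterenol alone, low control NPY with isoproterenol · Material – HEK293 Y1/CNG channel cell line · Times – dye 3 h, compound 60 min room temperature, stimulation 45 min · Probe or stimulus – NPY (25 nM), isoproterenol (1 µM), Ro 20-1724 (25 µM) · Evaluation – % inhibition of NPY effect · Signal – fluorescence, membrane potential probe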
NPY-Y1 antag ct = human NPY-Y1 antagonism in NPY-Y2 counter-screen | 710 compounds, 19% hits | cell-based NPY-Y1 antagonism counterscreen | shares compounds with NPY-Y2 antag | inhibition, % at 3.6 µM; in the data active means inhibition above about 20%;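 further: cells challenged with NPY then isoproterenol with cAMP sensed through a CNG channel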
NPY-Y2 ant conf = human NPY-Y2 antagonism, confirmation | shares compounds with NPY-Y2 antag | HEK293 NPY-Y2 CNG channel, membrane potential fluorescence | inhibition, % at 2.8 µM | 710 compounds, 32% hits;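 active means mean inhibition of triplicate wells above the hit cutoff set in the primary screen, cut at about 17% in these data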;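 further: 0% = DMSO with NPY challenge and 100% = BIIE0246 high control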
Starred values were filed as active, the others as inactive; . = not tested or not shown.

SMILES	NPY2 pot ag	NPY1 pot ag	NPY-Y2 antag	NPY Y1 blocker	NPY-Y1 antag ct	NPY-Y2 ant conf
Cc1cc(C(=O)CSc2nnc(-c3cccs3)o2)c(C)n1-c1ccccc1	2.4	-9.1	19.6*	0.1	16.5	11.7
Cc1ccc(Nc2nc(N)nc(CSc3nc(C)cc(C)n3)n2)cc1	10.8	11.4	28.7*	7.1	0.7	2.5
CCCCOC(=O)Nc1nc(C)c(C(=O)OCC)s1	-10.3	-24.6	17.9*	10.1	13.5	6.0
CCOC(=O)C(C(=O)OCC)c1cc(Br)c2noc3c2c1C(=O)c1ccccc1-3	-5.5	-16.8	2.0	1.1	.	.
Cc1cccc(Cc2cnc(N3C(=N)SC(C)C3=O)s2)c1 (stereo unspecified)	-44.8	-27.4	.	15.9	.	.
Cc1ccc(OCC(=O)NC(=S)Nc2cccc(NC(=O)c3ccccc3)c2)cc1	-6.0	3.8	37.3*	2.5	13.9	16.6
Cc1ccc(-c2csc(NC(=O)/C=C/c3ccco3)c2C(=O)O)cc1	-15.1	-5.6	.	-1.9	.	.
Oc1ccccc1CNc1ccc(Br)cn1	12.3	8.2	150.8*	6.1	25.7*	51.8*
COc1ccc(-c2ccnc(SCC(=O)c3ccc(Br)cc3)n2)cc1	-0.2	6.0	20.6*	5.2	42.3*	42.3*
CS(=O)(=O)N(CC(=O)N1CCN(Cc2ccc3c(c2)OCO3)CC1)Cc1ccc(Cl)cc1	-7.2	-15.2	23.0*	14.8	8.8	4.2
CC(=O)N1CCOCCOCCOCC1	7.8	6.8	.	.	.	.
C#CCn1c(=NC(=O)c2cccs2)sc2cccc(OC)c21	-52.2	-59.6	23.2*	15.7	14.2	10.6
COCCCNC(=O)C1CCN(C(=O)c2cc3sccc3n2Cc2ccc(F)cc2)CC1	9.4	17.7	-0.4	-1.6	.	.
Cc1ccc(CNC(=O)c2cn(C3CCCCC3)c(=O)c3c2c2ccccc2n3C)o1	-2.8	-6.2	19.9*	2.6	4.8	4.1
CC1CCCN(C(=O)Cc2cn(Cc3cccc(Cl)c3)c3ccccc23)C1 (stereo unspecified)	-22.4	-4.8	17.4*	10.4	4.9	4.5
CC(C)N(C(=O)CSc1nc2ccccc2n1Cc1ccccc1F)C(C)C	2.7	-14.4	17.2*	13.5	13.8	6.0
Cc1cccc(CSCCNC(=O)COc2ccc(Cl)cc2)c1	-18.3	-51.2	21.6*	12.1	13.2	17.1*
CCOC1(c2ccccc2)OC(=O)c2ccccc21 (stereo unspecified)	6.6	-16.6	-0.4	-2.5	.	.
CC(C)c1ccc(/C=C/C(=O)NC(=S)Nc2ccc(CN3CCOCC3)cc2)cc1	-7.0	-0.8	21.3*	2.8	25.1*	72.5*
[O-]/[N+](=C/c1cccnc1)c1ccc(Br)cc1	13.1	20.8	0.1	-1.6	.	.
CCC1CCCCN1CCCNC(=O)C1CCC(=O)N1Cc1ccc(C)cc1 (stereo unspecified)	18.1	18.0	2.3	9.9	.	.
COc1ccc(-c2cc(C(F)(F)F)n3ncc(C(=O)O)c3n2)cc1OC	21.3	-6.9	4.0	-2.5	.	.
N#Cc1c(NC(=O)CCn2cnc3ccccc3c2=O)oc(-c2ccccc2)c1-c1ccccc1	5.8	-17.0	20.1*	19.8	23.2*	10.9
O=C(c1cnn2c(C(F)(F)F)cc(-c3ccco3)nc12)N1CCCCCC1	-28.5	-18.9	4.7	0.6	.	.
Cc1cc(O)c(/C=N/Nc2ccc(Cl)cc2)c(=O)o1	10.7	5.8	4.7	-2.8	.	.
SMILES	NPY2 pot ag	NPY1 pot ag	NPY-Y2 antag	NPY Y1 blocker	NPY-Y1 antag ct	NPY-Y2 ant conf
Cc1ccc(Cl)cc1N1CCN(CC(O)COC(C)C)CC1 (stereo unspecified)	-12.9	2.2	.	.	.	.
COc1ccccc1-c1nc(-c2ccc(Br)o2)no1	6.5	2.0	0.9	1.7	.	.
COc1cc(NC(=O)c2cnn3c(C(F)F)cc(C4CC4)nc23)c(OC)cc1Cl	-5.3	-18.1	.	0.7	.	.
c1ccc(Cc2nnc(-c3ccccc3)o2)cc1	-12.4	-31.9	134.9*	10.4	9.2	18.8*
COc1ccc(NC(=O)c2n[nH]c(=O)c3ccccc23)cc1S(=O)(=O)N1CCCCC1	-9.4	-17.6	27.1*	3.7	14.6	19.1*
Cc1c(NC(=O)C(Sc2ccccc2)c2ccccc2)cccc1[N+](=O)[O-] (stereo unspecified)	-10.4	0.7	17.7*	5.8	8.0	12.4
COc1ccc(-c2noc(CSc3nc(-c4ccccc4)cc(=O)[nH]3)n2)cc1	-3.7	6.4	24.6*	6.2	2.6	0.9
Cc1ccccc1/C=N/Nc1nc2ccccc2[nH]1	-22.8	-34.1	.	12.1	.	.
O=C(CN1CCN(c2cccc(C(F)(F)F)c2)CC1)Nc1cccc(C(F)(F)F)c1	-11.1	-54.1	17.4*	5.1	24.3*	21.6*
Cc1ccc(-c2cc(C(=O)Nc3cccnc3)c3ccccc3n2)o1	-31.0	-36.4	4.7	-3.5	.	.
Cc1sc(NC(=O)c2ccco2)c(CN2CCN(c3ccccn3)CC2)c1C	25.6	5.7	7.8	10.7	.	.
COC(=O)CSc1nc(N)c2c3c(sc2n1)CCCC3	7.9	26.8	1.6	-4.9	.	.
Cc1ccc(-c2nc(CSCC(=O)N3CCCC3)c(C)o2)cc1	-4.2	5.5	-1.8	0.9	.	.
CCC(=O)Nc1nonc1-c1nc2ccccc2n1Cc1cccc2ccccc12	-56.6	-107.9	17.5*	19.1	25.9*	40.8*
O=C(COC(=O)/C=C/c1ccc(Cl)cc1)Nc1ccc2c(c1)OCCO2	7.3	3.3	17.2*	6.1	14.4	12.4
COc1ccc(NC(=O)C2CCC(C(C)(C)C)CC2)cc1S(=O)(=O)N1CCCCC1 (stereo unspecified)	0.9	-26.3	20.7*	-0.9	5.8	3.2
CCOC(=O)Cc1csc(SCC(=O)Nc2cc(Cl)ccc2Oc2ccccc2)n1	-22.6	9.3	19.4*	6.4	7.3	5.5
CNC(=O)c1sc(-c2ccccc2)nc1C	-2.4	11.9	-0.7	-5.9	.	.
O=C(COC(=O)c1ccc(-c2ccccc2)cc1)Nc1ccccc1-c1ccccc1	2.7	2.6	30.8*	-4.4	15.5	19.1*
Cc1ccc(-c2nn3c(C)nnc3s2)cc1NC(=O)c1ccc(-c2ccc(Cl)cc2Cl)o1	-10.1	-13.8	19.5*	3.9	21.9*	24.1*
COC(=O)c1ccccc1NC(=O)c1cnn2c(C(F)F)cc(C3CC3)nc12	0.8	-33.5	18.7*	16.2	43.7*	32.5*
Cc1ccc(Oc2nc(CN3CCOCC3)nc3sc4c(c23)CCC(C)C4)cc1 (stereo unspecified)	0.6	-31.9	22.5*	8.7	29.4*	30.3*
Cc1nc(-c2ccccc2)sc1C(=O)CSc1ccc(F)cc1	-31.6	-28.1	20.0*	19.3	21.1*	25.0*
CCC(C)Nc1ncnc2c1cnn2Cc1ccc(Cl)cc1 (stereo unspecified)	8.0	-9.3	1.0	5.0	.	.
S=C1NCN(Cc2ccco2)CN1c1cccc2ccccc12	-9.1	-2.0	.	.	.	.
CN(CC(=O)Nc1ccc(C#N)cc1)Cc1ccc(Cl)cc1	-7.1	-7.6	18.1*	2.7	2.4	1.2
O=C(NCc1cn2ccsc2n1)c1cccc(C(F)(F)F)c1	1.5	-9.6	-1.3	2.4	.	.
Cc1cc(C2=NNC(=NC3CC3)SC2)c(C)n1-c1c(C)n(C)n(-c2ccccc2)c1=O	6.9	-1.5	-1.5	7.9	.	.
COc1ccc(C(c2nnnn2C2CCCC2)N2CCc3ccccc3C2)cc1OC (stereo unspecified)	-18.7	-28.9	9.0	16.8	.	.
